Experimental data from different studies.
Compare with care: the assays were run in different laboratories.
Read-out: enzyme activity
Action: inhibitor
CDK2: Cyclin-dependent kinase 2 (CDK2, Homo sapiens, UniProt P24941)
CDK2 with cyclin A: Cyclin-dependent kinase 2, with cyclin A (CDK2, Homo sapiens, UniProt P24941)
CDK2 with cyclin E: Cyclin-dependent kinase 2, with cyclin E (CDK2, Homo sapiens, UniProt P24941)

The inhibition of `CSc1nc(C)c(-c2ccnc(Nc3ccc(N4CCOCC4)cc3)c2)[nH]1` is reported as 66.4% (CDK2; 10 µM).
The inhibition of `O=C(CSc1nc2nccnc2c(=O)n1CCc1ccccc1)Nc1nccs1` is reported as 3% (Cyclin-dependent kinase 2, with cyclin O (CDK2, Homo sapiens, UniProt P24941); 10 µM).
`COc1cc(-c2cc(-c3ccc(N4CCNCC4)cc3)cnc2N)cc(OC)c1OC` gave an inhibition of 1% (CDK2 with cyclin A; 0.1 µM).
`Cn1cnc(Br)c1C1=CN(c2ncnc3[nH]cnc23)CCS1` has an inhibition of 50.8% (CDK2; radiometric; 2 µM).
The inhibition of `CN(c1ncccc1CNc1nc(Nc2ccc3c(c2)CC(=O)N3)ncc1C(F)(F)F)S(C)(=O)=O` is reported as 94.4% (CDK2; 1 µM).
For `CC/C(=N\NC(=O)NCc1cccc(O)c1)c1ccc(O)c(C)c1O`, the inhibition was -16.4% (Cyclin-dependent kinase 2, with cyclin E1 (CDK2, Homo sapiens, UniProt P24941); 0.1 µM).
With `Cn1cncc1C1=CN(c2ncnc3[nH]cnc23)CCS1` the inhibition was 49.1% (CDK2; radiometric; 2 µM).
`CN1CC(Oc2cnc(C#N)cc2-c2ccn3nc(NC(=O)C4CC4)cc3c2)C1` has an inhibition of -13% (CDK2 with cyclin E; 1 µM).
`COc1cc2ncnc(Nc3ccc(Oc4ccccc4)c(C)c3C)c2cc1OC` gave an inhibition of 1% (CDK2 with cyclin A; 1 µM).
`CN(C)C1CCN(CC#Cc2nn(C3CCCC3)c3nc(NCc4ccccc4)ncc23)C1` (centres unmarked) has an inhibition of 7% (CDK2 with cyclin A; FRET; 0.1 µM).
With `CCCS(=O)(=O)Nc1ccc(F)c(C(=O)c2c[nH]c3ncc(-c4ccc(Cl)cc4)cc23)c1F` the inhibition was less than 10% (CDK2 with cyclin E; 1 µM).
